# An excerpt weighted towards active compounds, which were near 0.85% of everything screened.
# TRPML3 ag: human TRPML3 channel agonists, primary screen, cell-based, HEK293 TRPML3-YFP, Fluo-8 calcium fluorescence, 3 µM. hit rate 0.29% among 220,000. 100% = the carbachol control signal. AID 1448, 2008. Mucolipin-3 (Homo sapiens), Q8TDD5. activation, % at 3 µM;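 active means activation above its plate's cutoff, the mean activation of the plate's test wells plus 3 SD, cut at about 12% in these data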
#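 Test system – HEK293 line with stable expression of human TRPML3-YFP channel · Control set – carbachol 87 µM final as high control (100%), DMSO as low control (0%) · Signal – Fluo-8 calcium dye fluorescence, ex 470-495, em 515-575 nm · Incubation – 1-h 37 °C dye load, 5-s basal, 120-s post-compound reads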
# V1R ag counter: agonists of human V1a receptor, primary screen, counter-screen for OXTR agonist project, fluorescence, CHO-V1R cells. Fluo-8 calcium fluorescence, agonist mode; 0% DMSO, 100% 3 nM vasopressin. Vasopressin V1a receptor (Homo sapiens), P37288. activation, % at 3 µM. AID 2797, 2010. hit rate 0.25% among 320,000;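 active means activation above the mean activation of all tested compounds plus 3 SD, per screening run, cut at about 20% in these data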;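 further: signal is peak over basal fluorescence ratio across a 100 second FLIPR read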
# OXTR potentiator: human OXTR potentiators, primary screen, fluorescence, CHO-OTR cells, Fluo-8 calcium. Oxytocin receptor (Homo sapiens), P30559. Fluo-8 calcium fluorescence, potentiator mode; 0% = oxytocin EC15, 100% = EC100. activation, % at 3 µM. hit rate 0.061% among 320,000;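 active means activation above that plate's cutoff, the mean activation of tested compounds plus 3 SD, cut at about 6.6% in these data, passing the limit was not always enough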
# Target sequence (P30559 whole entry, looked up): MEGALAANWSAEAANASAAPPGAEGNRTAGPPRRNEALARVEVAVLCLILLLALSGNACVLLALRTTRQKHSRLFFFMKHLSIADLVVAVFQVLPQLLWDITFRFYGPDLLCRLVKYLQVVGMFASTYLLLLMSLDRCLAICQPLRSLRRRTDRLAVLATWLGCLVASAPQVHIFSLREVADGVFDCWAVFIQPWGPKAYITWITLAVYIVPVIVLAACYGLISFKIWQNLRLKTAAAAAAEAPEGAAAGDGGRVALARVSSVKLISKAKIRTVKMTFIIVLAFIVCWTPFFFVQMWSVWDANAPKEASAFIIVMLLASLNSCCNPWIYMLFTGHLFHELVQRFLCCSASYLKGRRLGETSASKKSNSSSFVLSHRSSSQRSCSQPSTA
#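 test system = CHO-OTR cells, human receptor | compound = single-point 3.0 µM | schedule = 6 min compound pre-incubation at room temperature, 100 s kinetic read | signal = Fluo-8 no-wash calcium dye fluorescence, excitation 470-495 nm, emission 515-575 nm | repeats = single well per compound, singlicate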
# TRPN1 ag: zebrafish TRPN1 channel agonists, primary screen, cell-based, HEK293, calcium fluorescence; HEK293 zebrafish TRPN1-YFP, Fluo-8 calcium fluorescence; 100% = response to 87 µM carbachol; activation, % at 3 µM; hit rate 0.18% among 220,000; AID 1424, 2008;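 active means activation above its plate's cutoff, the mean activation of test wells on that plate plus 3 SD, cut at about 19% in these data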
#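 Assay system: Zebrafish TRPN1-YFP in HEK293 cells | Incubation: Dye loading 1 h at 37 °C, then 30 min room temperature | Measured by: Kinetic Fluo-8 fluorescence, ex 470-495, em 515-575 nm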
# CRFR2-BP ag: agonists of CRF-BP/CRF-R2 complex, primary screen, cell-based, HEK293, calcium dye fluorescence, uHTS; CRF-binding protein / CRF receptor 2 complex (human); calcium dye fluorescence (FLIPR); percent of saturating CRF peptide response; activation, % at 13.2 µM; hit rate 0.46% among 350,000;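 active means activation of at least 50%, plus an integration ratio under a set limit after plate pattern correction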
# OXTR ag: human OXTR agonists, primary screen, fluorescence, CHO-OTR cells, Fluo-8 calcium | Oxytocin receptor (Homo sapiens), P30559 | Fluo-8 calcium fluorescence; normalized: DMSO 0%, oxytocin 100% | activation, % at 3 µM | hit rate 0.32% among 320,000;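 active means activation above the mean of all tested compounds plus 3 SD, cutoff set per screening run, cut at about 20% in these data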;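 further: peak over basal fluorescence ratio from a 100 s FLIPR kinetic read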
# A number is an active result; i = inactive; nt = no result given; ! = a repeat was not active.
SMILES,TRPML3 ag,V1R ag counter,OXTR potentiator,TRPN1 ag,CRFR2-BP ag,OXTR ag
Cc1ccc(S(=O)(=O)N[C@H](C(=O)OCC(=O)N2N=C(c3ccc(Cl)cc3)CC2c2ccco2)C(C)C)cc1 (some centres not stated),i,i,i,i,58,i
O=C(N/N=C/c1cc(Cl)cc(Cl)c1O)c1ccncc1,i,27.5,i,23.9,109.1,28.6
COc1cccc(CNCc2ccc(OC)cc2OC)c1,nt,i,i,nt,i,i
COc1ccc(C(C(=O)NC2CCCC2)N(CC2CCCO2)C(=O)Cc2cccs2)cc1OC (configuration not stated),i,i,i,i,i,i
COc1ccc(OC)c(/C=C2\N=C(c3ccccc3)OC2=O)c1,nt,i,i,nt,104,i
CCCCCCCCCCOC(=O)C[N+](C)(C)C/C=C(/C)Cl,i,i,i,i,i,i
N#Cc1ccc(NC(=O)Nc2ccc(Cl)cc2)cc1,15,i,i,22,i,i
O=C(NCc1ccc(OC(F)(F)F)cc1)c1cccc2c1C(=O)c1ccc(N3CCCC3)cc1S2(=O)=O,nt,i,i,nt,102.0,i
O=C(Nc1cccc(C(=O)Nc2ccc(F)cc2F)c1)c1ccccc1,nt,i,i,nt,i,i
Cc1ccc(Cc2cnc(N3C(=N)SC(C)C3=O)s2)cc1 (configuration not stated),i,i,i,i,i,i
CC(C)(C)N(NC(=O)Nc1ccc(F)cc1)C(=O)c1ccccc1,i,i,i,i,i,i
C#CCOCCOCCOCCNc1nc(N2CCN(C(=O)CCCCCCCCCCNC(=O)[C@H]([C@@H](C)CC)n3cc(CCCCN=C(N)N)nn3)CC2)nc(N2CCN(C(=O)CCCCCCCCCCNC(=O)[C@H](CO)n3cc(CCCCCN)nn3)CC2)n1,nt,i,i,nt,76.0,i
C#CCOCCOCCOCCNc1nc(N2CCN(C(=O)CCCCCCCCCCNC(=O)[C@H](CO)n3cc(CCCSC)nn3)CC2)nc(N2CCN(C(=O)CCCCCCCCCCNC(=O)[C@@H]([C@H](C)O)n3cc(C)nn3)CC2)n1,nt,i,i,nt,nt,i
C[C@@H]1CN([C@H](C)CO)C(=O)CCCn2nncc2CO[C@H]1CN(C)C(=O)c1ccncc1,nt,nt,nt,nt,i,nt
CCc1ccc(Cn2nnc(C(=O)Nc3ccc(OC)cc3OC)c2N)cc1,i,24.3,i,i,i,29.4
O=C(O)c1ccc(OCC(O)Cn2c3ccccc3c3ccccc32)cc1 (configuration not stated),i,44,i,i,i,22
O=C(Nc1ccccc1C(=O)Nc1ccncc1)c1ccccc1,nt,i,i,nt,i,i
COC(=O)c1c(C)[nH]c(O)c1C=Nc1ccc(C(C)C)cc1,i,i,i,i,126.3,i
CC1CCCC(NC(=S)NC(=O)c2ccco2)C1C (configuration not stated),nt,i,i,nt,i,i
O=[N+]([O-])c1ccc(/C=C/C2=NN(c3ccccc3)C(c3ccco3)C2)o1 (configuration not stated),21,nt,nt,23,66,nt
COc1cc([N+](=O)[O-])ccc1N/C=C/C(=O)c1cccs1,i,i,i,i,83.9,i
CCOC(=O)C1=NN(C(=O)c2ccc(C)cc2)C(O)(c2ccc(Cl)cc2)C1 (configuration not stated),18,32,i,25,90,37
O=C(N/N=C/c1ccccc1Br)c1cccc(S(=O)(=O)N2CCOCC2)c1,nt,i,i,nt,i,i
Cc1ccc(/C=C2\CCC3=C2OC(N)=C(C#N)C3c2ccc(C)cc2)cc1 (configuration not stated),i,43,i,i,253,23
CC1=NNC(=O)/C1=C\c1cn(-c2ccccc2)nc1-c1cccs1,i,i,i,i,80,i
SMILES,TRPML3 ag,V1R ag counter,OXTR potentiator,TRPN1 ag,CRFR2-BP ag,OXTR ag
O=C(CN1C(=O)S/C(=C\C=C\c2ccccc2)C1=O)Nc1ccccc1C(=O)O,i,i,i,i,i,i
CN(C)C=Nc1nonc1-c1ccccc1,i,i,i,i,i,i
Cc1cc(C)c2c(=O)n(CC(=O)Nc3ccc(Cl)cc3)sc2n1,i,30,i,i,i,32
CC(C)C[C@H]1CN=C(N(C)C)N1CCc1cccc(F)c1,nt,i,i,nt,i,i
C[C@]12CCC(O)CC1CCC1C2CC[C@]2(C)C(c3cc(C(F)(F)F)n[nH]3)CCC12 (some centres not stated),i,i,i,i,54,i
O=C(Cn1cc(C(F)(F)F)ccc1=O)Nc1ccc2c(c1)OCO2,nt,nt,nt,nt,i,nt
C[C@@H]1CN([C@@H](C)CO)C(=O)c2cc(Br)cnc2O[C@@H]1CN(C)S(C)(=O)=O,nt,nt,nt,nt,i,nt
O=C(OC1CCCC1)c1ccc(Cl)cc1Cl,nt,nt,nt,nt,i,nt
CCOc1ccc(NC(=O)/C(C#N)=C/c2ccc(N3CCCC3)c(C)c2)cc1,i,i,i,i,119.3,i
CCOC(=O)C1CCCN(C2=NC(=O)/C(=C/c3ccc(N(C)C)cc3)S2)C1 (configuration not stated),nt,34.2,i,nt,68.6,35.4
Cn1c(CN2CCCCC2)nc2cc(NS(=O)(=O)c3ccc(Cl)cc3)ccc21,i,31.9,i,i,86.0,33.6
N#CC(C#N)=C1C=CC=CN1/C(=C\c1ccco1)C(=O)c1ccc(Cl)cc1,i,i,i,i,60.6,i
COCC1CCN(Cc2nc(-c3ccc4c(c3)OCO4)no2)C1 (configuration not stated),i,i,i,i,203,i
Cc1cc(C)c(N2C(=O)CC(Sc3ccccc3N)C2=O)c(C)c1 (configuration not stated),nt,nt,nt,nt,i,nt

# From PubChem
